Experimental data published in ChEMBL document CHEMBL4765230, “Discovery of Orally Efficacious Phosphoinositide 3-Kinase δ Inhibitors with Improved Metabolic Stability” (J Med Chem, 2016).

What was measured:
[1] = target: T1, Phosphatidylinositol 4,5-bisphosphate 3-kinase catalytic subunit delta isoform (Homo sapiens, UniProt O00329); test: Inhibition of PI3K p110delta in human basophil assessed as reduction in anti-FCepsilonR1 mAb-induced basophil activation preincubated for 60 mins followed by anti-FCepsilonR1 mAb stimulation and measured after 25 mins in presence of 25% serum by flow cytometry analysis; assay type: tissue-based
T1 sequence (O00329 whole entry): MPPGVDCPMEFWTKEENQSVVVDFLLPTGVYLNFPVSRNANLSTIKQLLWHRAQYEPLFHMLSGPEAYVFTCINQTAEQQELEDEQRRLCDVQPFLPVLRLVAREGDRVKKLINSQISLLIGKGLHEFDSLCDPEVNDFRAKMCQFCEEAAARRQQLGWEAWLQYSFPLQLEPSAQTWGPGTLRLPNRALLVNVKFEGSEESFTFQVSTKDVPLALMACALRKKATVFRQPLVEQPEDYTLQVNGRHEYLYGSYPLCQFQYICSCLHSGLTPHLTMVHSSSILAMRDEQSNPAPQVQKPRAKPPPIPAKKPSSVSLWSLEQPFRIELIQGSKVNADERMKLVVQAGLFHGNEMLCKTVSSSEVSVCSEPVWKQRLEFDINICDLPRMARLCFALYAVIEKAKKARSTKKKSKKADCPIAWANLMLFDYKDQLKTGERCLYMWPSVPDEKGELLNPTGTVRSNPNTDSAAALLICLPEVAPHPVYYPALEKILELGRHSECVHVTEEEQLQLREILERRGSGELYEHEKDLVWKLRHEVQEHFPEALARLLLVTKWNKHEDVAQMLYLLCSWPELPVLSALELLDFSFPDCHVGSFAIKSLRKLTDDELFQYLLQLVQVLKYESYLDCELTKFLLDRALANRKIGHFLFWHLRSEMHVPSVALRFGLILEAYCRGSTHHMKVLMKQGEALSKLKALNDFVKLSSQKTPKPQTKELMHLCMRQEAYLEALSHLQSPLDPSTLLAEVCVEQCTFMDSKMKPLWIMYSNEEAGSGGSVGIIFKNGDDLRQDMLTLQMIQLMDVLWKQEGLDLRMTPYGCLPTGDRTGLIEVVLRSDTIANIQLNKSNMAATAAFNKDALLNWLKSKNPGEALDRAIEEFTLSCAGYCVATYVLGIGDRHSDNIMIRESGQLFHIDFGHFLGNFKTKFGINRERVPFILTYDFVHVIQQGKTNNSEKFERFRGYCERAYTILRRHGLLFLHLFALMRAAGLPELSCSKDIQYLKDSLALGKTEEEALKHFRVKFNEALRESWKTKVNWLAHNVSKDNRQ

[2] = Cmax in Lewis rat at 5 mg/kg, po administered as single dose measured at 2 hrs; assay type: ADME, organism-based; design: route oral, dose 5 mg/kg, time 2 hrs; details: in vivo
How it was run: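 Female Lewis rats given a single oral dose of 1 or 5 mg/kg; plasma concentration–time profiles determined; mean ± SD, n = 3.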

[3] = target: Voltage-gated inwardly rectifying potassium channel KCNH2 (Homo sapiens, UniProt Q12809); test: Inhibition of human ERG at 25 uM
Sequence of Voltage-gated inwardly rectifying potassium channel KCNH2 (Q12809 whole entry): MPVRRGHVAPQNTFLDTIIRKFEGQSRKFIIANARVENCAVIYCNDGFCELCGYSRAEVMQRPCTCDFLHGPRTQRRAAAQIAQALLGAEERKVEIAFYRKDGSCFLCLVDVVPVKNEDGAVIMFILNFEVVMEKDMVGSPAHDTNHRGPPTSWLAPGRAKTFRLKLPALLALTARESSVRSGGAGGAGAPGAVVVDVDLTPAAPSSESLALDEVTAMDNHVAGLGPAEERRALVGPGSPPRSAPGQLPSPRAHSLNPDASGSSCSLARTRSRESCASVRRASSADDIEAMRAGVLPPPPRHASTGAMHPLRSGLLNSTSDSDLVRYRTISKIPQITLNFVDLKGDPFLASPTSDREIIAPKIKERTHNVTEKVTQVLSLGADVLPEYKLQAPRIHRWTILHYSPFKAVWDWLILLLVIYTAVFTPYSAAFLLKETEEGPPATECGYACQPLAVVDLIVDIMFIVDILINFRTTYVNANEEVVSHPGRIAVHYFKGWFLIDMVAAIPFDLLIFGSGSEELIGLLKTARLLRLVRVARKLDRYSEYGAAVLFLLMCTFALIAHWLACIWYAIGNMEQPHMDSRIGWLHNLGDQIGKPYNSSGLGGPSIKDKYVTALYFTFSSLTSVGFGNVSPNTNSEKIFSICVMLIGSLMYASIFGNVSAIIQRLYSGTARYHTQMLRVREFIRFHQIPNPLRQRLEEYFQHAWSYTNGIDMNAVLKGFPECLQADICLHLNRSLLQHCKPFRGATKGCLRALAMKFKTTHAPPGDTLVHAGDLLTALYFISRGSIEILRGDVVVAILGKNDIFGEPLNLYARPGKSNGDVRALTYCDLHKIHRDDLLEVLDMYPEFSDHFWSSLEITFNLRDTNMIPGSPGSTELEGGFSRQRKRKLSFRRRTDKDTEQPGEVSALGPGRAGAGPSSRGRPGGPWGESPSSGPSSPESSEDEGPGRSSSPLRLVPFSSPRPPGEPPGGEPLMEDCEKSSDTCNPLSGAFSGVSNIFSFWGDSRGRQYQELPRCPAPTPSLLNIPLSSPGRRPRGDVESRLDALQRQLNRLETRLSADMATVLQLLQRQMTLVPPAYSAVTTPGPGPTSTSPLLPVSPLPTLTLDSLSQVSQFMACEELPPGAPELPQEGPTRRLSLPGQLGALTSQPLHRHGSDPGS

EC50 [1]: 1.3 nM
Cmax [2]: 1780 nM
Structure (SMILES): N#Cc1c(N)nc(N)nc1N[C@H](c1nc2c(F)ccc(Cl)c2c(=O)n1-c1cccnc1)C1CC1 [GS-9901]
inhibition (INH) [3]: Not Active
